Assay [1] addresses Epidermal growth factor receptor (Homo sapiens, UniProt P00533).
Assay [2] addresses Receptor tyrosine-protein kinase erbB-2 (Homo sapiens, UniProt P04626). Description: Inhibition of HER2 (unknown origin) assessed as remaining ATP level measured after 15 mins by luminescence analysis. In a few lines: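 Kinase run as a contracted HTRF assay. Compounds in 3-fold dilution in 2.5% DMSO/kinase buffer, mixed with kinase and substrate, preincubated 15 min at RT. ATP added to start, reaction 30 min at RT. Stopped with Streptavidin-XL665 plus europium-cryptate TK antibody (1:100). Excitation 320 nm, 665/615 nm emission ratio. IC50 from inhibition curves, results from 2 assays.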

The target in a further assay is Histone deacetylase 1 (Homo sapiens, UniProt Q13547). Put plainly: Inhibition of HDAC1 (unknown origin) using acetylated peptide substrate preincubated for 15 mins followed by substrate addition measured after 60 mins by fluorescence analysis.
Assay [3] deals with T1, Protein deacetylase HDAC6 (Homo sapiens, UniProt Q9UBN7).
T1 sequence (Q9UBN7 whole entry): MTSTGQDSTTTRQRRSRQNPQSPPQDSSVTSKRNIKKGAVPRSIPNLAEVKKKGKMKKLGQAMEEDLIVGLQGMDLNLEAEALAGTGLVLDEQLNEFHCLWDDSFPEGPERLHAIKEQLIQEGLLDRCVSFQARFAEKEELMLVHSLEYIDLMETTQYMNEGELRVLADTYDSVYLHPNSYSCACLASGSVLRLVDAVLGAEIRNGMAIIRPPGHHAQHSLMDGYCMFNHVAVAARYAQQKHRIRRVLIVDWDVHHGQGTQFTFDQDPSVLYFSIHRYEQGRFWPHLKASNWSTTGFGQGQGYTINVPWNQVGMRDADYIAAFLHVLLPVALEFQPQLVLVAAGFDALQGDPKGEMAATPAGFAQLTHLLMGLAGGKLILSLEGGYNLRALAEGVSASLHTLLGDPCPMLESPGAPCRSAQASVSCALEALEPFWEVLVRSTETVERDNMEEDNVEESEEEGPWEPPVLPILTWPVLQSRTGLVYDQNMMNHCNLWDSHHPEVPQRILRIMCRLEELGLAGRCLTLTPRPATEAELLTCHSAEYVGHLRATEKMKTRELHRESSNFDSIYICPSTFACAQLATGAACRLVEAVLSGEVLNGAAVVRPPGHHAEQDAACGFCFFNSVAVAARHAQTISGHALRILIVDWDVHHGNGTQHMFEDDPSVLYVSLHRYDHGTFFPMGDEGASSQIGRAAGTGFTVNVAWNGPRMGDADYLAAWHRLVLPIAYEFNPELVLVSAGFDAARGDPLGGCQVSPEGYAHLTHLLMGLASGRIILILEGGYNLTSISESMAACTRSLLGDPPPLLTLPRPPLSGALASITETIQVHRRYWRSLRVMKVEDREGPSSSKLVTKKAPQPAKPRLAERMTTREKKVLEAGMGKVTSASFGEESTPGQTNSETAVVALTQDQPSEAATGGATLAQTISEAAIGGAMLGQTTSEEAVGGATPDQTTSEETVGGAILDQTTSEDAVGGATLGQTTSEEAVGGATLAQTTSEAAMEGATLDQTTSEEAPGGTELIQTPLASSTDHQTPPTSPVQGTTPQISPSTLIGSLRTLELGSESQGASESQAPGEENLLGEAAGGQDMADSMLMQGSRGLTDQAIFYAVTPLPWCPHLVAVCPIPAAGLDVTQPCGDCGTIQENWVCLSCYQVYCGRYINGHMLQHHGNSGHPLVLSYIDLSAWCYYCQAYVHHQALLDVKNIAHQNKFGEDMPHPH
Put plainly: Inhibition of HDAC6 (unknown origin) using acetylated peptide substrate preincubated for 15 mins followed by substrate addition measured after 60 mins by fluorescence analysis.

Assay [4] in a line: cells. Type of assay: functional, cell-based. To be noted: Homo sapiens, A549, 48 h.
Assay [5] is described as follows: cells. To be noted: Homo sapiens, BT-474, 48 h. Type of assay: functional, cell-based.
Assay [6] in a line: cells. As to conditions: Homo sapiens, A-431, 48 h.
Assay [7] can be described thus: cells. As to conditions: Homo sapiens, SK-BR-3, 48 h.
Assay [8] in a line: cells. To be noted: Homo sapiens, NCI-H1975, 48 h.

Sequence of Receptor tyrosine-protein kinase erbB-2 (P04626 whole entry): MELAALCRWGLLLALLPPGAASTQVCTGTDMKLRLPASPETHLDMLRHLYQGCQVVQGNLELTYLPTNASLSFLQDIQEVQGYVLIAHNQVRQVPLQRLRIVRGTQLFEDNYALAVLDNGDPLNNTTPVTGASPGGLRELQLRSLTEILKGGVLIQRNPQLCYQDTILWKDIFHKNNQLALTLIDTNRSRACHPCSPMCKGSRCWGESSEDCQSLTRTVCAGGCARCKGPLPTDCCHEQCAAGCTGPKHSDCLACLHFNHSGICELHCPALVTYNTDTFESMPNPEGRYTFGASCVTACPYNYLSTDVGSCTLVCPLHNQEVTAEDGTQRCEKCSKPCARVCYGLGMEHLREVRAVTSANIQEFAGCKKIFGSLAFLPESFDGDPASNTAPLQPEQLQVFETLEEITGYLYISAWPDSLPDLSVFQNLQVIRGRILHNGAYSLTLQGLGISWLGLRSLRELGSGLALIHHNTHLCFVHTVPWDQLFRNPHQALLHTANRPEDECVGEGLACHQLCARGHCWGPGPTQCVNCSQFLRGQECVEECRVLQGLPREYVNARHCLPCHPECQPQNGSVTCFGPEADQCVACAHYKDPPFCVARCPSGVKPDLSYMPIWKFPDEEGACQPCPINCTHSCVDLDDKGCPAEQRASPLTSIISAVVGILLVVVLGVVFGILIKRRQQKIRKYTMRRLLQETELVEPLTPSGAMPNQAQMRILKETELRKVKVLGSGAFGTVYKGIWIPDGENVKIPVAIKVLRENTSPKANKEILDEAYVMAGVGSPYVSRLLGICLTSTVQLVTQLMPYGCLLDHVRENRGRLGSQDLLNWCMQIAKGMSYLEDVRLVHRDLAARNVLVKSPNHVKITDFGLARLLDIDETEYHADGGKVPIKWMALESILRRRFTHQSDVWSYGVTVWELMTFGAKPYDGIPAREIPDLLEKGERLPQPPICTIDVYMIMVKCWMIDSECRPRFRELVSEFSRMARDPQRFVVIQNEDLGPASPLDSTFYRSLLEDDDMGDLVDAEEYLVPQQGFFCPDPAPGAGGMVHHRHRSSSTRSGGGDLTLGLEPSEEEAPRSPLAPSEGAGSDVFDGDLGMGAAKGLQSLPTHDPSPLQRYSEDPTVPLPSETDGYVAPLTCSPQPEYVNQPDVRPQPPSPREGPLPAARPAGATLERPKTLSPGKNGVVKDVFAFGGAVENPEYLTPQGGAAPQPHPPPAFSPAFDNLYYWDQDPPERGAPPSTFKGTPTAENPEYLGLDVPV
Sequence of Epidermal growth factor receptor (P00533 whole entry): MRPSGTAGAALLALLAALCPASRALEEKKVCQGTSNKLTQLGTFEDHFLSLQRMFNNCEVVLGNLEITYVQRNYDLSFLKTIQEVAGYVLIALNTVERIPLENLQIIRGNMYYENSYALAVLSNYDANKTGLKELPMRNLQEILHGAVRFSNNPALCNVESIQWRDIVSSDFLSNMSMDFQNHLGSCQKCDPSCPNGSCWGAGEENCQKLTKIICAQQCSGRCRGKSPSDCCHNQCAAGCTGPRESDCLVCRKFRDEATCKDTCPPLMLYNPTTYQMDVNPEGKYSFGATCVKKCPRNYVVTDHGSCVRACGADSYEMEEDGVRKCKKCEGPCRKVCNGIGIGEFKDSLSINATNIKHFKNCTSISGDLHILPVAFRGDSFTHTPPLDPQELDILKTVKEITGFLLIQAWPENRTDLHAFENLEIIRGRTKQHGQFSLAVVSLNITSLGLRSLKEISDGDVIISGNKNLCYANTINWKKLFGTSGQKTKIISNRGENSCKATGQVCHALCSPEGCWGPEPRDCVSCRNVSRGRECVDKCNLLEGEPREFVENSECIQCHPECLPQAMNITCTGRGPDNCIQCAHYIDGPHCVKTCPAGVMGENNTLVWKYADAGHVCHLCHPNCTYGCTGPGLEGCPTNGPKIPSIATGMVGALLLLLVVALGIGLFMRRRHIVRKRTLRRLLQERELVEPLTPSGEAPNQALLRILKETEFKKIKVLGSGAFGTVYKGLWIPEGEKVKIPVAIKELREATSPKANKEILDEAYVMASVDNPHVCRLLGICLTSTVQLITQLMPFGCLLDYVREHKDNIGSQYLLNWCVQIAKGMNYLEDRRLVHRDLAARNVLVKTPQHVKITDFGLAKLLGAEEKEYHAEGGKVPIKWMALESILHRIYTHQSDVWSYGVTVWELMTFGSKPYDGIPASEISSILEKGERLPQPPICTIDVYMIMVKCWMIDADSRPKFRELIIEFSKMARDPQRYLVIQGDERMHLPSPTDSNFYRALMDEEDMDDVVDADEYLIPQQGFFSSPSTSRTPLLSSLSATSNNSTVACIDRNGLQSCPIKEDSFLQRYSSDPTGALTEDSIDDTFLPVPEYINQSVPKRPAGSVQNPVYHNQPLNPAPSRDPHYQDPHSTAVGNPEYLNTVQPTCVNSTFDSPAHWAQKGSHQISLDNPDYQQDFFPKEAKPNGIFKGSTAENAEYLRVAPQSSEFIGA
Sequence of Histone deacetylase 1 (Q13547 whole entry): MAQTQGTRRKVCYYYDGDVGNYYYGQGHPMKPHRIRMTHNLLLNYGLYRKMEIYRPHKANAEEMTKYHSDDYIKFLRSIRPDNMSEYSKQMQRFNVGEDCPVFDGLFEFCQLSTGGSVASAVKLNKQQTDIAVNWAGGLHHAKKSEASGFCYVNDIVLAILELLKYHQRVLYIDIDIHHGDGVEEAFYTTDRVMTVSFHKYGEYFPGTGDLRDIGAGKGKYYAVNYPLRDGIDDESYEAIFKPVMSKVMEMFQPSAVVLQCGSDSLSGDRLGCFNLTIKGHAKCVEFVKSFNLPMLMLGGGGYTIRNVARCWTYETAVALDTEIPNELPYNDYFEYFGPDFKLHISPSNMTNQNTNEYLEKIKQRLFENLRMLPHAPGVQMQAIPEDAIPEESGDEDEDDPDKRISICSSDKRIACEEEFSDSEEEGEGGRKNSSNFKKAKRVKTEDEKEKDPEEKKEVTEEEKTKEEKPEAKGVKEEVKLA

In the case of `Cc1ccc(Oc2ccc(Nc3ncnc4ccc(-c5cn(CCCCCCC(=O)NO)nn5)cc34)cc2C)cn1`, the IC50 in [1] is 10 nM; in [2], above 1000 nM; at Histone deacetylase 1, 5.2 nM; in assay [3], 13.8 nM; in the assay “cells [4]”, 16500 nM; in “cells [5]” it was 4410 nM.
`COc1cc(Nc2ncnc3ccc(-c4cn(CCCCCCC(=O)NO)nn4)cc23)ccc1Oc1ccccc1`: the 50% inhibitory concentration (IC50) in assay [1] is 11.6 nM; in assay [2], above 1000 nM; against Histone deacetylase 1, 12.8 nM; in [3], 16 nM; in the assay “cells [4]” it was 13500 nM; in the assay “cells [5]”, 4950 nM.
On to `CS(=O)(=O)CCNCc1ccc(-c2ccc3ncnc(Nc4ccc(OCc5cccc(F)c5)c(Cl)c4)c3c2)o1` [LAPATINIB], for which the IC50 in “cells [4]” was 510 to 1740 nM; in “cells [5]”, 100 nM; in the assay “cells [6]”, 150 nM; in the assay “cells [7]”, 60 nM; in “cells [8]”, 7250 nM.
For the molecule `Cc1ccc(Oc2ccc(Nc3ncnc4ccc(-c5cn(CCCCCC(=O)NO)nn5)cc34)cc2C)cn1`, the IC50 in assay [1] was 6.4 nM; in assay [2], above 1000 nM; on Histone deacetylase 1 it was 6.9 nM; in [3], 12.9 nM; in the assay “cells [4]” it was 8460 nM; in “cells [5]”, 14600 nM.
For `O=C(CCCCCCn1cc(-c2ccc3ncnc(Nc4ccc(F)c(Cl)c4)c3c2)nn1)NO`, the IC50 was determined as 0.69 nM in assay [1]; 177 nM in assay [2]; 2.6 nM against Histone deacetylase 1; 8.4 nM in assay [3]; 510 nM in the assay “cells [4]”; 3630 nM in the assay “cells [5]”. Further, the IC50 was determined as 1950 nM in the assay “cells [6]”, 1270 nM in the assay “cells [7]” and 8760 nM in “cells [8]”.
As to `O=C(CCCCCn1cc(-c2ccc3ncnc(Nc4ccc(OCc5cccc(F)c5)c(Cl)c4)c3c2)nn1)NO`, the IC50 in assay [1] was 1.9 nM; in [2], 193 nM; against Histone deacetylase 1 it was 38.6 nM; in assay [3], 94.2 nM; in “cells [4]” it was above 50000 nM; in the assay “cells [5]”, 2200 nM.
Consider `O=C(CCCCCn1cc(-c2ccc3ncnc(Nc4cccc(Cl)c4F)c3c2)nn1)NO`, for which the half-maximal inhibitory concentration (IC50) was 0.27 nM in assay [1]; 386 nM in [2]; 1.4 nM at Histone deacetylase 1; 4.1 nM in [3]; above 50000 nM in “cells [4]”; above 50000 nM in “cells [5]”.
Take `O=C(CCCCCn1cc(-c2ccc3ncnc(Nc4ccc(OCc5nccs5)c(Cl)c4)c3c2)nn1)NO`: the IC50 amounted to 6.9 nM in [1]; 537 nM in assay [2]; 7.2 nM against Histone deacetylase 1; 14.3 nM in assay [3]; 9960 nM in the assay “cells [4]”; 20600 nM in “cells [5]”.
Regarding `O=C(CCCCCCn1cc(-c2ccc3ncnc(Nc4ccc(OCc5cccc(F)c5)c(Cl)c4)c3c2)nn1)NO`, the IC50 in assay [1] is 4.2 nM; in assay [2], 16.4 nM; against Histone deacetylase 1, 8.3 nM; in assay [3] it was 19.5 nM; in “cells [4]”, 3680 nM; in the assay “cells [5]”, 2240 nM.
Turning to `O=C(CCCCCCC(=O)Nc1ccccc1)NO` [VORINOSTAT], in “cells [6]”, half-maximal inhibition (IC50) required 2290 nM.
`COc1cc(Nc2ncnc3ccc(-c4cn(CCCCCC(=O)NO)nn4)cc23)ccc1Oc1ccccc1`: the IC50 is 5.8 nM in assay [1]; above 1000 nM in assay [2]; 26.6 nM on Histone deacetylase 1; 18.5 nM in [3]; 43400 nM in the assay “cells [4]”; 23600 nM in “cells [5]”.
In the case of `O=C(CCCCCCn1cc(-c2ccc3ncnc(Nc4ccc(OCc5nccs5)c(Cl)c4)c3c2)nn1)NO`, the 50% inhibitory concentration (IC50) is 3.6 nM in assay [1]; 707 nM in assay [2]; 5.6 nM against Histone deacetylase 1; 13.6 nM in assay [3]; 8790 nM in “cells [4]”; 2880 nM in the assay “cells [5]”.
For the molecule `O=C(CCCCCn1cc(-c2ccc3ncnc(Nc4ccc(F)c(Cl)c4)c3c2)nn1)NO`, the IC50 was 0.65 nM in [1]; 166 nM in [2]; 7 nM against Histone deacetylase 1; 9.5 nM in [3]; above 50000 nM in “cells [4]”; 26000 nM in “cells [5]”.

As usually defined, the IC50 is the concentration that gives 50% inhibition.

(Values after ChEMBL document CHEMBL3870325 (Bioorg Med Chem, 2017).)
